Measurements reported in publication PMC3350218 (Journal of Medicinal Chemistry, 2012).
Where two headings read alike, the source gives them in different places. Blank lines part the entries; values can stand above or below the molecule they belong to.

Legend:
[1] = test system: P. falciparum strain W2; assay: Antiplasmodial proliferation inhibition assay, 384-well, SYBR Green; assay type: cell-based, Plasmodium falciparum
In short: (§1)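 P. falciparum was grown in O+ erythrocytes and tested in serum-free medium with 0.5% Albumax II. Test compound ran as a 12-point half-log series, top final 10 μM, at 0.3% parasitemia and 2.5% hematocrit, 72 h, 37 °C, low-oxygen gas. Saponin/Triton lysis buffer with SYBR Green was added (24 h, 25 °C), then fluorescence read at 485/530 nm. […] EC50 came from logistic fit, with at least duplicate plates.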

[2] = Caco-2 permeability assay; assay type: in vitro ADME; settings: human, Caco-2
[3] = test system: Caco-2; assay: Caco-2 permeability assay; assay type: in vitro ADME; settings: for Caco-2 A–B: apical to basolateral; for Caco-2 B–A: basolateral to apical
[4] = test system: Plasmodium berghei; assay: Plasmodium berghei mouse survival model; assay type: in vivo, Plasmodium berghei (NMRI mice); settings: for survival (average lifespan after infection): untreated control 6–7 days
In short: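 Female NMRI mice (20–22 g), three per group, were infected IV on day 0 with 2 × 10^7 P. berghei GFP ANKA-parasitised erythrocytes. Test compound in 75% PEG300/25% D5W was given orally at 10 mL/kg, either once at 24 h or daily at 24, 48 and 72 h. Parasitemia was measured by flow cytometry at 72 h or 96 h, as % reduction versus untreated controls. Survival was followed to day 30, and cure meant parasite-free survival to day 30.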

[5] = In vivo pharmacokinetics in mice; settings: mouse, plasma
[6] = Rat full PK / dose escalation PK; assay type: in vivo; settings: rat PO, 30 mg/kg vs 10 mg/kg
[7] = Rat snapshot PK; assay type: in vivo
[8] = test system: P. falciparum; assay: Antiplasmodial activity as quoted in text; assay type: cell-based, Plasmodium falciparum; settings: for EC50: Plasmodium falciparum, read-out: antiplasmodial activity EC50; for loss/decrease of potency: relative to parent compound (17: 8-methyl; 32: lactam vs 31); for improvement in potency: on 8,8-dimethyl substitution (33 vs 32; 35 vs 31)
In short: as §1

[9] = Metabolic stability in mouse liver microsomes; assay type: in vitro ADME; settings: Table 2
[10] = test system: P. falciparum strain 3D7; assay: Antiplasmodial proliferation inhibition assay, 384-well, SYBR Green; assay type: cell-based; settings: Plasmodium falciparum, 3D7, read-out: P. falciparum strain EC50 3D7
In short: as §1

[11] = PAMPA assay; assay type: in vitro ADME; settings: Table 3
[12] = read-out: P. falciparum strain EC50 W2, Table 1, means of two experiments, 72 h incubation
[13] = Wistar, rat, plasma, po, 20 mg/kg

Molecule: 2-Amino-1-(3-(4-chloro-3-fluorophenylamino)-2-(4-fluorophenyl)-8,8-dimethyl-5,6-dihydroimidazo[1,2-a]pyrazin-7(8H)-yl)ethanone [Compound 21]
- EC50 [1, 12]: 24 ± 1 nM

- Papp A→B [2]: 0.7 ×10⁻⁶ cm/s
- Papp B→A [2]: 2.55 ×10⁻⁶ cm/s
Molecule: NCC(=O)N1CCn2c(nc(-c3ccc(F)cc3)c2Nc2ccc(F)cc2)C1 [Compound 15]

Molecule: CC1(C)c2nc(-c3ccc(F)cc3)c(Nc3ccc(F)cc3)n2CCN1C(=O)CN [Compound 22, 2-Amino-1-(2-(4-fluorophenyl)-3-(4-fluorophenylamino)-8,8-dimethyl-5,6-dihydroimidazo[1,2-a]pyrazin-7(8H)-yl)ethanone]
- Caco-2 A–B [3]: 1.26 cm/s ×10^6
- Caco-2 B–A [3]: 2.99 cm/s ×10^6
- activity (average parasitemia reduction) ([4]; 1 × 30 mg/kg oral, 30 mg/kg): > 99%
- efficacy of substituted vs unsubstituted piperazine core (ED99) ([4]; compound 22 vs compound 1): ~10 fold
- Cmax ([5]; oral, 2 mg/kg): ~75 nM
- increase in AUC [6]: 7 fold
- increase in bioavailability [6]: 2 fold

- Caco-2 A–B [3]: 0.61 cm/s ×10^6
- Caco-2 B–A [3]: 1.3 cm/s ×10^6
Molecule: CC1(C)c2nc(-c3ccc(F)cc3)c(Nc3ccc(F)c(F)c3)n2CCN1C(=O)CN [Compound 24, 2-Amino-1-(3-((3,4-difluorophenyl)amino)-2-(4-fluorophenyl)-8,8-dimethyl-5,6-dihydroimidazo[1,2-a]pyrazin-7(8H)-yl)ethanone]
- activity (average parasitemia reduction) ([4]; 1 × 30 mg/kg oral, 30 mg/kg): > 99%

- Papp A→B [2]: 3.05 ×10⁻⁶ cm/s
- Papp B→A [2]: 8.38 ×10⁻⁶ cm/s
Molecule: CC(C)(N)C(=O)N1CCn2c(nc(-c3ccc(F)cc3)c2Nc2ccc(F)cc2)C1 [Compound 27, 2-Amino-1-(2-(4-fluorophenyl)-3-((4-fluorophenyl)amino)-5,6-dihydroimidazo[1,2-a]pyrazin-7(8H)-yl)-2-methylpropan-1-one]

- Caco-2 A–B [3]: 1.2 cm/s ×10^6
- Caco-2 B–A [3]: 0.97 cm/s ×10^6
Molecule: CC(C)(N)C(=O)N1CCn2c(nc(-c3ccc(F)cc3)c2Nc2ccc(F)cc2)C1(C)C [Compound 28, 2-Amino-1-(2-(4-fluorophenyl)-3-(4-fluorophenylamino)-8,8-dimethyl-5,6-dihydroimidazo[1,2-a]pyrazin-7(8H)-yl)-2-methylpropan-1-one]

Molecule: Cc1ccc(Nc2c(-c3ccc(F)cc3)nc3n2CCN(C(=O)C(C)(C)N)C3(C)C)cc1 [Compound 29, 2-Amino-1-(2-(4-fluorophenyl)-8,8-dimethyl-3-(p-tolylamino)-5,6-dihydroimidazo[1,2-a]pyrazin-7(8H)-yl)-2-methylpropan-1-one]
- Caco-2 A–B [3]: 3.5 cm/s ×10^6
- Caco-2 B–A [3]: 2.37 cm/s ×10^6
- activity (average parasitemia reduction) ([4]; 1 × 30 mg/kg oral, 30 mg/kg): > 99%
- survival (average lifespan after infection) ([4]; 3 × 30 mg/kg oral): 18.0 days
- in vivo exposure in rat ([7]; oral, rat snapshot PK): did not exhibit any in vivo exposure

- Caco-2 A–B [3]: 8.2 cm/s ×10^6
- Caco-2 B–A [3]: 2.36 cm/s ×10^6
- EC50 [8]: 160 to 400 nM
Molecule: Cc1ccc(Nc2c(-c3ccc(F)cc3)nc3n2CCNC3)cc1 [Compound 31, 2-(4-Fluorophenyl)-N-(p-tolyl)-5,6,7,8-tetrahydroimidazo[1,2-a]pyrazin-3-amine]

- Caco-2 A–B [3]: 15 cm/s ×10^6
- Caco-2 B–A [3]: 14.37 cm/s ×10^6
Molecule: Cc1ccc(Nc2c(-c3ccc(F)cc3)nc3n2CC(=O)NC3)cc1 [Compound 32, 2-(4-Fluorophenyl)-3-(p-tolylamino)-7,8-dihydroimidazo[1,2-a]pyrazin-6(5H)-one]
- loss/decrease of potency [8]: ~7 fold

Molecule: Cc1ccc(Nc2c(-c3ccc(F)cc3)nc3n2CC(=O)NC3(C)C)cc1 [Compound 33, 2-(4-Fluorophenyl)-8,8-dimethyl-3-(p-tolylamino)-7,8-dihydroimidazo[1,2-a]pyrazin-6(5H)-one]
- improvement in potency [8]: 7 fold

Molecule: CC1(C)NC(=O)Cn2c1nc(-c1ccc(F)cc1)c2Nc1ccc(Cl)c(F)c1 [Compound 34, 3-(4-Chloro-3-fluorophenylamino)-2-(4-fluorophenyl)-8,8-dimethyl-7,8-dihydro imidazo[1,2-a]pyrazin-6(5H)-one]
- Papp A→B [2]: 3.22 ×10⁻⁶ cm/s
- Papp B→A [2]: 3.35 ×10⁻⁶ cm/s
- activity (average parasitemia reduction) ([4]; 1 × 30 mg/kg oral): 47.0%
- survival (average lifespan after infection) ([4]; 1 × 30 mg/kg oral): 6.3 days
- activity (average parasitemia reduction) ([4]; 1 × 100 mg/kg oral): 97.0%
- survival (average lifespan after infection) ([4]; 1 × 100 mg/kg oral): 6.7 days
- activity (average parasitemia reduction) ([4]; 3 × 30 mg/kg oral): 66.0%
- survival (average lifespan after infection) ([4]; 3 × 30 mg/kg oral): 7.0 days
- EC50 ([1]; Plasmodium falciparum, W2, read-out: P. falciparum strain EC50 W2): 65 ± 3 nM
- mouse microsome hepatic extraction ratio [9]: 0.61
- AUC(0-t) ([5]; male, Balb/c, iv, 5 mg/kg): 16.5 µM·h
- Vd ([5]; male, Balb/c, iv, 5 mg/kg): 2.7 L/kg
- clearance ([5]; male, Balb/c, iv, 5 mg/kg): 12.5 mL/min/kg
- half-life ([5]; male, Balb/c, iv, 5 mg/kg): 168 min
- bioavailability ([5]; male, Balb/c, oral, 20 mg/kg): 77%
- AUC(0-t) ([5]; male, Balb/c, po, 20 mg/kg): 50.6 µM·h
- Cmax ([5]; male, Balb/c, po, 20 mg/kg): 3650 nM
- Tmax ([5]; male, Balb/c, po, 20 mg/kg): 1 h
- half-life ([5]; male, Balb/c, po, 20 mg/kg): 163 min
- EC50 [10]: 36 ± 2 nM
- PAMPA, measured as percentage absorbed [11]: 97.1%
- AUC(0–5 h)/dose ([7]; PO, Wistar rat): 5.07 (min·μg/mL)/(mg/kg)
- AUC(0-t) [7, 13]: 2.1 µM·h
- Cmax [7, 13]: 504 nM

Molecule: Cc1ccc(Nc2c(-c3ccc(F)cc3)nc3n2CCNC3(C)C)cc1 [Compound 35, 2-(4-Fluorophenyl)-8,8-dimethyl-N-p-tolyl-5,6,7,8-tetrahydroimidazo[1,2-a]pyrazin-3-amine]
- Caco-2 A–B [3]: 15.56 cm/s ×10^6
- Caco-2 B–A [3]: 6.96 cm/s ×10^6
- EC50 [8]: ~10 nM
- improvement in potency [8]: ~10 fold

Molecule: (R)-2-Amino-1-(3-(4-chloro-3-fluorophenylamino)-2-(4-fluorophenyl)-8-isopropyl-5,6-dihydroimidazo[1,2-a]pyrazin-7(8H)-yl)ethanone [Compound 20]
- EC50 [1, 12]: 202 ± 38 nM

Molecule: (R)-2-Amino-1-(3-(4-chloro-3-fluorophenylamino)-2-(4-fluorophenyl)-8-methyl-5,6-dihydroimidazo[1,2-a]pyrazin-7(8H)-yl)ethanone [Compound 18]
- EC50 [1, 12]: 29 ± 3 nM

Molecule: (S)-2-Amino-1-(3-(4-chloro-3-fluorophenylamino)-2-(4-fluorophenyl)-8-isopropyl-5,6-dihydroimidazo[1,2-a]pyrazin-7(8H)-yl)ethanone [Compound 19]
- EC50 [1, 12]: 470 ± 130 nM

Molecule: (S)-2-Amino-1-(3-(4-chloro-3-fluorophenylamino)-2-(4-fluorophenyl)-8-methyl-5,6-dihydroimidazo[1,2-a]pyrazin-7(8H)-yl)ethanone [Compound 17]
- EC50 [1, 12]: 24 ± 1 nM
- loss/decrease of potency [8]: 10 fold
